Values joined by “and” are separate entries in the source; they are usually repeats but may differ in a detail not shown here. Identical values can stand only once. “Also recorded” adds a separate entry of the source.
Key:
[1] = test system: NCI/ADR-RES drug-resistant xenograft; type: in vivo; conditions: for tumor growth following the first drug administration on day 0 / days with statistically significant effects vs paclitaxel-treated tumors: intratumoral; for tumor growth following the first drug administration on day 0: 20 μg 21 or 26, 40 μg paclitaxel; for first day of statistically significant difference vs vehicle-treated tumors: intratumoral 20 μg on days 0, 3, 6, 10, 14, two-way ANOVA, Tukey; for persistence of antitumor efficacy after the final dose: intratumoral injection, paclitaxel-resistant tumor
Initial dose tolerance = type: in vivo, mice; conditions: systemic (ip), drug-sensitive or -resistant xenograft models
[2] = test system: HeLa cervical cancer cell line; conditions: cited from earlier work
[3] = biological target: T1, purified porcine brain tubulin (Sus scrofa, UniProt P02554); conditions: cited from earlier work
[4] = aqueous conditions; cited from earlier work
[5] = test system: NCI/ADR-RES drug-resistant xenograft; conditions: systemic administration; no reference given; cited from earlier work
[6] = biological target: T1, purified porcine brain tubulin; assay: Tubulin polymerization, turbidimetric at 340 nm; type: biochemical; conditions: 5 μM compound, tubulin 2 mg/mL, 37°C
In short: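 Test compound at 5 μM, a reference taccalonolide at 5−20 μM, or vehicle (1% EtOH). Samples were prepared on ice, then warmed to 37 °C to start polymerization. Rate and extent were followed turbidimetrically at 340 nm.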

[7] = Hydrolytic stability in aqueous solution; type: physicochemical; conditions: 10 mg in 1:1 EtOH-PBS, 36 h, room temperature
In short: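 Test compound stirred in 1× PBS–EtOH; the mixture was then vacuum-dried and extracted with CH3CN. The hydrolysis product was isolated by semipreparative C18 HPLC eluted with 60−100% CH3CN/H2O containing 0.1% formic acid. Isolated yield was the read-out.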

[8] = compared to 3; cited from earlier work
[9] = plasma / in vivo; cited from earlier work

T1 sequence (P02554 whole entry): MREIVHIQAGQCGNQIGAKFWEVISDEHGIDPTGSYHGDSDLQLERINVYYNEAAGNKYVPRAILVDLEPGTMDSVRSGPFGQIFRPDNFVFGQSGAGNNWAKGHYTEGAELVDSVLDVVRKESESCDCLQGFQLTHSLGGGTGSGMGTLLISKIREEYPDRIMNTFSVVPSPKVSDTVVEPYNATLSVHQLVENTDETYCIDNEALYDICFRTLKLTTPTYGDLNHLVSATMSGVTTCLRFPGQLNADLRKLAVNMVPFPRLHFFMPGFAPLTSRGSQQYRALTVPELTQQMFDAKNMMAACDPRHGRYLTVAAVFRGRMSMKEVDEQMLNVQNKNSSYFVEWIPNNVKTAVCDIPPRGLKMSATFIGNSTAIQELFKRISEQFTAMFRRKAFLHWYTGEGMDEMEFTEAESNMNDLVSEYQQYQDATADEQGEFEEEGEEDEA
T1 sequence (P02550 whole entry partner): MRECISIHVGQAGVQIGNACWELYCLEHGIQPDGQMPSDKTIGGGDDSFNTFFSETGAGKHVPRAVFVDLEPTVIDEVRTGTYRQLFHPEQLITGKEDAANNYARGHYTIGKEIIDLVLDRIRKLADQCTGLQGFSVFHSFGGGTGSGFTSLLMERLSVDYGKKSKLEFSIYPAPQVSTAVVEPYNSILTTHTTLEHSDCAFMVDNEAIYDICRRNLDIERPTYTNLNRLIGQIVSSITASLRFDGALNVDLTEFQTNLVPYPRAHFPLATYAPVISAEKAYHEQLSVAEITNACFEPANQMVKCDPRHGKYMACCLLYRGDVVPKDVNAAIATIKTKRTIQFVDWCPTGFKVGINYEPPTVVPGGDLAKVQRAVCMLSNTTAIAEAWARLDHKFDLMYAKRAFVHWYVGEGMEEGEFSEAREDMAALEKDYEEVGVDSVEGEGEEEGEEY

SMILES: CC(=O)O[C@H]1C(=O)[C@@]2(C)[C@H]([C@H](OC(=O)c3ccccc3)[C@]3(O)C[C@H](OC(=O)[C@H](O)[C@@H](NC(=O)c4ccccc4)c4ccccc4)C(C)=C1C3(C)C)[C@]1(OC(C)=O)CO[C@@H]1C[C@@H]2O [paclitaxel, reference compound]
- tumor growth rate compared with vehicle up to day 14 ([1]; intratumoral 40 μg): not different statistically
- tumor growth following the first drug administration on day 0 [1]: unaffected

SMILES: CC(=O)O[C@H]1[C@H]2[C@H]([C@@H]3[C@@H](OC(=O)C(C)(C)C)[C@@H]4[C@H]([C@H](C)[C@H]5O[C@]56OC(=O)[C@@](C)(O)[C@]46C)[C@@]3(C)[C@H]1OC(C)=O)[C@@H](O)C(=O)[C@H]1C[C@@H]3O[C@@H]3[C@H](OC(C)=O)[C@]21C [Compound 22]
- antitumor effects during MTD evaluations (Initial dose tolerance): lack of observable antitumor effects

SMILES: CC(=O)O[C@@H]1[C@H]2[C@H]3[C@H]([C@H](OC(C)=O)[C@H](OC(C)=O)[C@]2(C)[C@H]2[C@H](C)[C@H]4O[C@]45OC(=O)[C@@](C)(O)[C@]5(C)[C@H]12)[C@]1(C)[C@H](C[C@@H]2O[C@@H]2[C@@H]1OC(C)=O)C(=O)[C@@H]3O [Compound 3, taccalonolide AF]
- potency relative to 1 [2]: over 200 fold
- effect on polymerization of purified tubulin [3]: directly stimulates the polymerization of purified tubulin
- hydrolysis of C-15 acetoxy group [4]: readily hydrolyzed to generate 4 under aqueous conditions
- efficacy in the taxane-resistant model [5]: has efficacy in this taxane-resistant model with systemic administration

SMILES: CC(=O)O[C@H]1[C@H]2[C@H]([C@@H]3[C@@H](OC(=O)C4CC4)[C@@H]4[C@H]([C@H](C)[C@H]5O[C@]56OC(=O)[C@@](C)(O)[C@]46C)[C@@]3(C)[C@H]1OC(C)=O)[C@@H](O)C(=O)[C@H]1C[C@@H]3O[C@@H]3[C@H](OC(C)=O)[C@]21C [Compound 19]
- antitumor effects during MTD evaluations (Initial dose tolerance): lack of observable antitumor effects
- extent of tubulin polymerization compared with 4 [6]: comparable levels of tubulin polymerization compared to an equivalent concentration of 4

SMILES: CC(=O)O[C@H]1[C@H]2[C@H]([C@@H]3[C@@H](OC(=O)c4ccc5c(c4)C(=O)c4ccccc4C5=O)[C@@H]4[C@H]([C@H](C)[C@H]5O[C@]56OC(=O)[C@@](C)(O)[C@]46C)[C@@]3(C)[C@H]1OC(C)=O)[C@@H](O)C(=O)[C@H]1C[C@@H]3O[C@@H]3[C@H](OC(C)=O)[C@]21C [Compound 24]
- hydrolysis to 4, yield [7]: 67.4% and 67%

SMILES: CC(=O)O[C@H]1[C@H]2[C@H]([C@@H]3[C@@H](OC(=O)C(C)C)[C@@H]4[C@H]([C@H](C)[C@H]5O[C@]56OC(=O)[C@@](C)(O)[C@]46C)[C@@]3(C)[C@H]1OC(C)=O)[C@@H](O)C(=O)[C@H]1C[C@@H]3O[C@@H]3[C@H](OC(C)=O)[C@]21C [Compound 20]
- antitumor effects during MTD evaluations (Initial dose tolerance): lack of observable antitumor effects
- extent of tubulin polymerization compared with 4 [6]: comparable levels of tubulin polymerization compared to an equivalent concentration of 4

SMILES: CC(=O)O[C@H]1[C@H]2[C@H]([C@@H]3[C@@H](O)[C@@H]4[C@H]([C@H](C)[C@H]5O[C@]56OC(=O)[C@@](C)(O)[C@]46C)[C@@]3(C)[C@H]1OC(C)=O)[C@@H](O)C(=O)[C@H]1C[C@@H]3O[C@@H]3[C@H](OC(C)=O)[C@]21C [Compound 4, taccalonolide AJ]
- microsomal clearance [8]: higher microsomal clearance; also recorded: increased rate of microsomal clearance as compared to 3
- half-life [9]: lower in vivo half-life; also recorded: shorter plasma half-life

SMILES: CC(=O)O[C@H]1[C@H]2[C@H]([C@@H]3[C@@H](O)[C@@H]4[C@H]([C@H](C)[C@H]5O[C@]56OC(=O)[C@@](C)(O)[C@]46C)[C@@]3(C)[C@H]1OC(C)=O)[C@@H](OC(=O)C(C)(C)C)C(=O)[C@H]1C[C@@H]3O[C@@H]3[C@H](OC(C)=O)[C@]21C [Compound 27]
- extent of tubulin polymerization compared with 4 [6]: comparable levels of tubulin polymerization compared to an equivalent concentration of 4

SMILES: CC(=O)O[C@H]1[C@H]2[C@H]([C@@H]3[C@@H](OC(=O)CC(C)C)[C@@H]4[C@H]([C@H](C)[C@H]5O[C@]56OC(=O)[C@@](C)(O)[C@]46C)[C@@]3(C)[C@H]1OC(C)=O)[C@@H](O)C(=O)[C@H]1C[C@@H]3O[C@@H]3[C@H](OC(C)=O)[C@]21C [Compound 21]
- antitumor effects during MTD evaluations (Initial dose tolerance): lack of observable antitumor effects
- first day on which a tumor reached 1,500 mm^3 ([1]; 31 days after the final dose, intratumoral 20 μg): 45 days
- days with statistically significant effects vs paclitaxel-treated tumors [1]: 12 to 14 days
- first day of statistically significant difference vs vehicle-treated tumors [1]: 10 days
- persistence of antitumor efficacy after the final dose [1]: at least 30 days
- tumor growth following the first drug administration on day 0 [1]: abruptly slowed
- extent of tubulin polymerization compared with 4 [6]: greater extent of tubulin polymerization than equivalent concentrations of 4

SMILES: CC(=O)O[C@H]1[C@H]2[C@H]([C@@H]3[C@@H](O)[C@@H]4[C@H]([C@H](C)[C@H]5O[C@]56OC(=O)[C@@](C)(O)[C@]46C)[C@@]3(C)[C@H]1OC(C)=O)[C@@H](OC(=O)CC(C)C)C(=O)[C@H]1C[C@@H]3O[C@@H]3[C@H](OC(C)=O)[C@]21C [Compound 26]
- antitumor effects during MTD evaluations (Initial dose tolerance): lack of observable antitumor effects
- growth of tumors with smaller initial volumes (130 – 233 mm^3) ([1]; four tumors, intratumoral 20 μg): did not increase in size even by day 54
- days with statistically significant effects vs paclitaxel-treated tumors [1]: 12 to 14 days
- first day of statistically significant difference vs vehicle-treated tumors [1]: 12 days
- persistence of antitumor efficacy after the final dose [1]: at least 30 days
- tumor growth following the first drug administration on day 0 [1]: abruptly slowed
- extent of tubulin polymerization compared with 4 [6]: greater extent of tubulin polymerization than equivalent concentrations of 4
